In the library only some 1.7% were active in any assay of this set; here they are far more common.
DNMT1 block = human DNMT1 methyltransferase inhibitors, primary screen, biochemical, molecular beacon, fluorescence, HinP1I cleavage, uHTS; AID 588458, 2011; inhibition (reported as % activation of signal), % at 10 µM; DNA (cytosine-5)-methyltransferase 1 (Homo sapiens), P26358; actives 0.83% (n = 360,000); in the data active = inhibition above about 50%
SUMO1-SIM PPI = modulators of SUMO1 protein-protein interactions, primary screen, biochemical, uHTS. Small ubiquitin-related modifier 1 (Homo sapiens), P63165. SUMO1 binding to a labelled peptide, TR-FRET, 1 h. inhibition, % at 20 µM. actives 0.33% (n = 360,000). AID 602429, 2012; in the data active = inhibition above about 37%
Target sequence (P63165 whole entry, looked up): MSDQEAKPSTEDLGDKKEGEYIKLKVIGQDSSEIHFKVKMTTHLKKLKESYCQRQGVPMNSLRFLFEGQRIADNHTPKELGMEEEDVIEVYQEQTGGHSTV
LMPTP block = LMPTP phosphatase inhibitors, primary screen, biochemical, fluorescence intensity, uHTS; recombinant LMPTP-A, OMFP fluorogenic substrate; actives 0.22% (n = 360,000); inhibition, % at 20 µM; AID 651560, 2012; Low molecular weight phosphotyrosine protein phosphatase (Homo sapiens), P24666;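 active = compounds that cut the enzyme signal by at least half of the control window in the single-dose screen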;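 note: plate controls were DMSO wells with enzyme plus substrate for no effect and substrate without enzyme for full effect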
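Test system – LMPTP-A phosphatase enzyme · Quantity – 0.625 nM LMPTP-A final · Reagent – OMFP substrate, 400 µM final · Dosing – one test concentration per compound, 20 µM, with 3% DMSO overall · Timing – 50 min enzyme reaction at room temperature, protected from light · Detection – fluorescence intensity · Controls – substrate-only low control, DMSO enzyme-plus-substrate high control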
Scp-1 inhibitor = Scp-1 phosphatase inhibitors, primary screen, biochemical, colorimetric, uHTS. inhibition, % at 20 µM. AID 493091, 2011. Carboxy-terminal domain RNA polymerase II polypeptide A small phosphatase 1 (Homo …. Recombinant Scp1, phosphopeptide, malachite green phosphate absorbance. actives 0.88% (n = 340,000);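 active = inhibition above about 50% at 20 µM, limit read from the data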;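 note: plate controls were DMSO wells with enzyme for no effect and wells lacking enzyme for full effect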
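Test system: SCP-1 phosphatase catalytic domain, residues 76-261 | Compound dosing: One concentration, 20 µM, with 1.0% DMSO | Schedule: 45 min room-temperature reaction, 5 min colour, 30 min stabiliser | Detection: Absorbance at 630 nm | Read-out basis: % inhibition of SCP-1 phosphate liberation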
STEP block = STEP phosphatase inhibitors, primary screen, biochemical, fluorescence intensity, uHTS. Tyrosine-protein phosphatase non-receptor type 5 (Homo sapiens), P54829. recombinant STEP, OMFP fluorogenic substrate. inhibition, % at 20 µM. actives 0.25% (n = 360,000). AID 588621, 2011;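 active = inhibition at 20 µM, scaled per plate between control wells, above about 37%, limit read from the data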;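 note: 0% = DMSO with enzyme and substrate and 100% = substrate only without enzyme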
Target sequence (P54829 whole entry, looked up): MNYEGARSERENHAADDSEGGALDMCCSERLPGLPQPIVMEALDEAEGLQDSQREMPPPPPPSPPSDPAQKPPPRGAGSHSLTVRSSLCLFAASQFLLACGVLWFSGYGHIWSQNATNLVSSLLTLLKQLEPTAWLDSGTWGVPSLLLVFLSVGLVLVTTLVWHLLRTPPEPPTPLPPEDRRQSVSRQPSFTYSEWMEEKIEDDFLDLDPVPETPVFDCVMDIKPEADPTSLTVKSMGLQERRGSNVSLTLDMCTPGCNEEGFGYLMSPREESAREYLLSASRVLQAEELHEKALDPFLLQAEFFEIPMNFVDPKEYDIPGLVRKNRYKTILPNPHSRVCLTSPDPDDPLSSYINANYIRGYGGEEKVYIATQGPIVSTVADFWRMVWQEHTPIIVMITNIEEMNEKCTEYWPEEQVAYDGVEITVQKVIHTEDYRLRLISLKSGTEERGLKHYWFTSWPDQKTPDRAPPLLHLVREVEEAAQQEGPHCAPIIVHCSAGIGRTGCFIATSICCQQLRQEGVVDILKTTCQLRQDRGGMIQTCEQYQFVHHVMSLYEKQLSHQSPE
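System: isolated STEP enzyme; schedule: 20 min enzyme reaction at room temperature, protected from light; medium: Bis-Tris buffer pH 6.0, 2.5 mM DTT, 0.005% Tween 20; signal: fluorescence, 480/540 nm; dosing: single compound dose of 20 µM, 1% DMSO final; also added: OMFP substrate, 25 µM final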
Scp1 confirm = Scp-1 phosphatase inhibitors, retest, confirmation, biochemical, colorimetric, single concentration | actives 61% (n = 2,500) | AID 540281, 2011 | shares compounds with Scp-1 inhibitor | inhibition, % at 20 µM | recombinant SCP-1 catalytic domain, phosphate release, malachite green absorbance;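 note: plate controls were DMSO with enzyme for no effect and buffer wells lacking enzyme for full effect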
MG interference = colorimetric readout interference by compounds, confirmation, artefact control for Scp-1 inhibitor project, biochemical, single concentration; apparent inhibition (interference), % at 20 µM; Colorimetric interference counterscreen, malachite green absorbance 630 nm; 2,500 tested, under 10 active; shares compounds with Scp-1 inhibitor;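 note: compounds added after enzyme reaction finished so only phosphate colour detection is probed; plate controls were DMSO wells with completed Scp-1 reaction for no effect and substrate wells lacking enzyme for full effect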
Scp-1 Tm shift = Scp-1 binding by thermal shift, confirmation, orthogonal assay for Scp-1 inhibitor project, biophysical, differential scanning fluorimetry | shares compounds with Scp-1 inhibitor | Recombinant SCP1, Sypro Orange thermal shift Tm | thermal shift relative to vanadate control, % at 40 µM | actives 25% (n = 1,500);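 active = substances whose mean melting-temperature shift, as a percentage of the reference inhibitor's shift, reaches about 5.3%, limit read from the data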;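 note: 0% = Tm of DMSO wells and 100% = Tm with sodium orthovanadate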
An asterisk follows results filed as active; nt = not tested or not shown.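 Rule for the calls, unless noted: active = inhibition of at least 30% at 20 µM; inactive = the rest.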

SMILES	DNMT1 block	SUMO1-SIM PPI	LMPTP block	Scp-1 inhibitor	STEP block	Scp1 confirm	MG interference	others
COc1ccc2c(c1)c(=O)oc1c(C)c(OCc3ccc(C(=O)O)cc3)ccc12	5	45*	58*	93*	41*	58*	-10	Scp-1 Tm shift=-12
O=C(COC(=O)c1cccc(NS(=O)(=O)c2ccc(F)c(F)c2)c1)NC(=O)NC1CCCCC1	-6	1	4	-7	-3	nt	nt
COc1ccc(Nc2nnc(-c3ccncc3)s2)cc1Cl	69*	93*	64*	94*	61*	68*	-13	Scp-1 Tm shift=-6
CCCCC1(C)OC(=O)C(=Cc2ccc(-c3ccc(Cl)c(C(=O)O)c3)o2)C(=O)O1 (centres undefined)	37	17	0	60*	11	45*	-12	Scp-1 Tm shift=-28
O=C(Cn1cnc2sc(-c3ccccc3)cc2c1=O)NCc1ccccc1	11	-7	7	83*	1	62*	-17	Scp-1 Tm shift=-28
CCCCNC(=O)C1c2ccccc2OCC(=O)N1Cc1ccccn1 (centres undefined)	nt	-7	-1	nt	nt	nt	nt
c1ccc2c(c1)nc(N1CCCCCC1)c1ccccc12	0	-1	2	112*	0	97*	-1	Scp-1 Tm shift=-7
NS(=O)(=O)c1ccc(NC(=S)Nc2ccc(F)c(F)c2)cc1	2	-4	-1	60*	-3	-2	-11
COc1ccc(Br)cc1/C=C(\C(=O)O)c1ccc(S(=O)(=O)N2CCCC2)s1	42	-2	5	67*	3	60*	-24	Scp-1 Tm shift=6.3*
CC(=O)NC(CC(=O)OCC(=O)c1ccc(NC(=O)CC(C)C)cc1)c1ccccc1 (centres undefined)	18	1	3	52*	8	60*	-8	Scp-1 Tm shift=-4
COc1ccc2c(c1)c(=O)oc1cc(OCC(=O)NC3CCCCC3)ccc12	52*	-17	4	70*	6	56*	-15	Scp-1 Tm shift=-16
O=C1CNc2cc(Cl)ccc2N1	-1	-14	0	nt	-2	nt	nt
COc1ccc(C(=O)NCc2nnc(SCC(=O)Nc3ccccc3F)o2)cc1	3	-1	-1	52*	-1	-24	-19
COc1ccc(SC[C@H](Cc2ccccc2)N2CC[C@@H](NC(=O)OCc3ccccc3)CCC2=O)cc1	-9	6	7	-8	1	nt	nt
O=S(=O)(c1cccc(COc2ccc(Cl)cc2Cl)c1)N1CCOCC1	-1	5	4	-12	-1	nt	nt
COc1ccccc1NC(=O)/C(N=Nc1ccc(C)c(S(=O)(=O)Nc2ccccc2Cl)c1)=C(\C)O	-6	2	1	50*	0	-25	-28
Cc1onc(-c2c(F)cccc2Cl)c1C(=O)NCCN1CCNC1=O	1	4	1	-14	-1	-6	-11
Cn1nnnc1Sc1ncnc2scc(-c3ccccc3C(F)(F)F)c12	8	5	-1	55*	-1	-16	-28
COC(=O)Nc1ccc(SCC(=O)c2cccc([N+](=O)[O-])c2)cc1	-2	-24	2	-5	3	nt	nt
O=C1NN=C(c2ccc(Cl)cc2)CC1c1c[nH]c2ccccc12 (centres undefined)	-3	-4	1	-3	-1	nt	nt
COc1ccc(NC(=O)NNC(=O)C(C)Oc2ccc3ccccc3c2)cc1 (centres undefined)	-2	0	0	-9	-1	nt	nt
CCc1cc(=O)oc2cc(C)c(CN3CCCC(C)C3)c(O)c12 (centres undefined)	4	27	2	-13	0	nt	nt
CCOCCCN1CC(C(=O)NCCc2ccccc2)CC1=O (centres undefined)	2	0	0	-3	0	-14	-16
CCc1cccc(OCC2Cn3c(nc4c3c(=O)[nH]c(=O)n4C)O2)c1 (centres undefined)	-5	6	-1	1	-2	nt	nt
Cc1ccsc1/C=N/NC(=O)c1c[nH]c2ccccc12	-1	-8	1	69*	0	-14	-15
SMILES	DNMT1 block	SUMO1-SIM PPI	LMPTP block	Scp-1 inhibitor	STEP block	Scp1 confirm	MG interference	others
O=C(OCCc1cc2ccccc2c(=O)o1)c1ccco1	1	-2	-1	-6	-3	nt	nt
NS(=O)(=O)c1ccc(N2N=C(c3ccccc3)CC2c2ccccc2Cl)cc1 (centres undefined)	-16	0	4	7	5	nt	nt
CCN(CC)S(=O)(=O)c1ccc(N2CCOCC2)c(NC(=O)c2c3c(nc4ccccc24)CCC3)c1	65*	-2	10	68*	0	48*	-13	Scp-1 Tm shift=5
CCOc1ccc(C(=O)CCCC(=O)c2ccc(OCC)cc2)cc1	6	9	26	77*	8	4	0
COc1cc(/C=C/c2cccc[n+]2C)ccc1OCC(=O)Nc1cccc(Cl)c1	-2	-27	2	70*	0	32*	-6	Scp-1 Tm shift=-6
COc1ccc(NC(=O)COC(=O)c2cc3c(s2)CCC3)cc1	66*	1	19	57*	32	63*	-12	Scp-1 Tm shift=-2
O=C(CCN1C(=O)/C(=C/c2ccc(F)cc2)SC1=S)Nc1cc([N+](=O)[O-])ccc1O	1	-4	13	64*	15	50*	-15	Scp-1 Tm shift=7.2*
O=[N+]([O-])c1ccc(-c2ccc(/C=N/Nc3nc(N4CCCC4)nc(N4CCCC4)n3)o2)cc1	0	-11	10	3	10	nt	nt
C[C@@H]1CN([C@H](C)CO)C(=O)CCCn2cc(nn2)CO[C@H]1CN(C)S(=O)(=O)c1ccccc1C#N	4	4	-2	nt	3	nt	nt
Cc1c(-c2ccccc2)cnc2c(C)cccc12	0	5	1	-8	0	nt	nt
CC(C)n1c(SCC(=O)Nc2nncs2)nnc1-c1ccco1	nt	nt	nt	94*	nt	77*	0	Scp-1 Tm shift=-2
